Assay results as given in ChEMBL document CHEMBL4257477, “5,6-Benzoflavones as cholesterol esterase inhibitors: synthesis, biological evaluation and docking studies” (Medchemcomm, 2018).
pIC50: −log10 of the molar value. The source made the active and inactive calls. The calls are words filed in the database; no cut-off is given here.

Experiments:
[1] = Inhibition of porcine CEase using para-nitrophenyl butyrate as substrate preincubated with substrate for 5 mins followed by enzyme addition by spectrophotometric method; design: species or system Sus scrofa
Outline: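 Porcine cholesterol esterase (10 ng mL–1 final) was assayed in pH 7.0 phosphate/NaCl buffer with 6 mM taurocholate, 3% acetonitrile, and 20 μM p-nitrophenyl butyrate at 25 °C. Test compounds in DMSO were preincubated 5 min, then the enzyme was added and A405 was monitored. IC50 came from four concentrations (1, 5, 10, 25 nM), with means of triplicates.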

[2] = organism: Sus scrofa; assay: Inhibition of porcine CEase at 50 nM using para-nitrophenyl butyrate as substrate preincubated with substrate for 5 mins followed by enzyme addition by spectrophotometric method relative to control
[3] = organism: Sus scrofa; assay: Mixed-type inhibition of porcine CEase at 1 to 50 nM using para-nitrophenyl butyrate as substrate preincubated with substrate for 5 mins followed by enzyme addition by Lineweaver-Burk plot analysis

Compound | pIC50 [1] | inhibition [2] | inhibition [3]
O=c1cc(-c2ccc([N+](=O)[O-])cc2)oc2ccc3ccccc3c12 | 7.74 | > 60% | 
O=c1cc(-c2cccc(Cl)c2Cl)oc2ccc3ccccc3c12 | 9.14 | > 60% | Active
O=c1cc(-c2ccc(F)cc2F)oc2ccc3ccccc3c12 | 8.84 | > 60% | 
O=c1cc(-c2cc(F)cc(F)c2)oc2ccc3ccccc3c12 | 9.00 | > 60% | 
O=c1cc(-c2cccc(Br)c2)oc2ccc3ccccc3c12 | 8.22 | > 60% | 
O=c1cc(-c2ccc(C(F)(F)F)cc2F)oc2ccc3ccccc3c12 | 7.64 | > 60% | 
O=c1cc(-c2ccccc2)oc2ccc3ccccc3c12 [BETA-NAPHTHOFLAVONE] | 7.29 |  | 
O=c1cc(-c2c(F)cccc2C(F)(F)F)oc2ccc3ccccc3c12 | 7.54 | > 60% | 
O=c1cc(-c2cccc(F)c2)oc2ccc3ccccc3c12 | 8.41 | > 60% | 
O=c1cc(-c2ccccc2I)oc2ccc3ccccc3c12 | 8.02 | > 60% | 
O=c1cc(-c2ccccc2F)oc2ccc3ccccc3c12 | 8.59 | > 60% | 
O=c1cc(-c2cc(F)ccc2F)oc2ccc3ccccc3c12 | 8.97 | > 60% | 
O=c1cc(-c2ccccc2Br)oc2ccc3ccccc3c12 | 8.33 | > 60% | 
O=c1cc(-c2ccccc2C(F)(F)F)oc2ccc3ccccc3c12 | 7.50 | > 60% | 
O=c1cc(-c2cccc([N+](=O)[O-])c2)oc2ccc3ccccc3c12 | 7.78 | > 60% | 
O=c1cc(-c2ccc(Br)cc2)oc2ccc3ccccc3c12 | 8.09 | > 60% | 
O=c1cc(-c2ccc(F)cc2)oc2ccc3ccccc3c12 | 8.35 | > 60% | 
O=c1cc(-c2cc(F)ccc2C(F)(F)F)oc2ccc3ccccc3c12 | 7.56 | > 60% | 
O=c1cc(-c2cccc(Cl)c2)oc2ccc3ccccc3c12 | 9.08 | > 60% | 
O=c1cc(-c2ccc(CCl)cc2)oc2ccc3ccccc3c12 | 7.65 | > 60% | 
O=c1cc(-c2c(F)cccc2F)oc2ccc3ccccc3c12 | 8.92 | > 60% | 
CCOP(=O)(OCC)Oc1cc(O)c2c(=O)cc(-c3ccccc3)oc2c1 | 9.14 |  | 
O=c1cc(-c2ccc(I)cc2)oc2ccc3ccccc3c12 | 7.88 | > 60% | 
O=c1cc(-c2cc([N+](=O)[O-])cc([N+](=O)[O-])c2)oc2ccc3ccccc3c12 | 8.01 | > 60% | 
O=c1cc(-c2cccc(CCl)c2)oc2ccc3ccccc3c12 | 7.70 | > 60% | 
O=c1cc(-c2ccc(F)c(F)c2)oc2ccc3ccccc3c12 | 8.94 | > 60% | 
O=c1cc(-c2cc(F)cc(C(F)(F)F)c2)oc2ccc3ccccc3c12 | 7.54 | > 60% | 
